Hits are enriched below; roughly 4.1% of the tested compounds scored in any of these assays.
Mdm2 MdmX PPI = inhibitors of human Mdm2/MdmX interaction. O15151+Q00987. SaOS-2 split-luciferase Mdm2/MdmX complementation, luminescence. inhibition, % at 8 µM. 330,000 compounds, 3% hits. AID 485346;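 active = inhibition of at least 50% at 8 µM in the primary screen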
UPR CHOP act = apoptotic UPR (CHOP) activation; CHO-CHOP luciferase reporter, luminescence; percent of tunicamycin response over DMSO baseline; activation, % at 10 µM; 330,000 compounds, 0.34% hits;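 active = at 10 µM dose, activation of 40% or more, normalized to positive control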
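System: CHO CHOP reporter cells. Amount: 500 cells per well. Buffer or medium: F12 medium, 10% FBS. Compound dosing: one dose, 10 µM in 0.5% DMSO. Incubation: 6 h compound exposure at 37 °C after overnight seeding. Technique: Steady-Glo luciferase luminescence. Benchmarks: tunicamycin and DMSO controls.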
XBP1 UPR activ = adaptive UPR (XBP1) activation. CHO-XBP1 luciferase reporter, IRE1-XBP1 UPR activation, luminescence; percent of tunicamycin response, DMSO as zero. activation, % at 20 µM. 330,000 compounds, 0.33% hits;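 active = versus positive control, 20 µM dose yields 30% or more activation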
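Test system: CHO-XBP1 luciferase reporter cells | Buffer or medium: Serum-containing F12 medium, 10% FBS | Schedule: 6 h compound exposure at 37 °C, 5% CO2 | Detection: Steady-Glo luciferase glow luminescence, 10 min after reagent addition | Read-out basis: Activation, % of tunicamycin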
UBC13 polyUb = human UBC13 polyubiquitination inhibition; P61088; UBC13 polyubiquitin chain formation, TR-FRET; inhibition, % at 20 µM; 330,000 compounds, 0.47% hits; in the data active = inhibition above about 45%, passing the limit was not always enough
Apaf1 inhib = blocks human Apaf-1 apoptosome activity | inhibition, % at 20 µM | O14727 | reconstituted apoptosome caspase-3 activity, DEVD-Rh110 fluorescence | 330,000 compounds, 0.71% hits; active = inhibition of at least 40% at 20 µM
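Material: biochemical Apaf-1 apoptosome reconstitution. Medium: Hepes buffer, pH 7.5. Also added: cytochrome c activation, bis-DEVD rhodamine 110 substrate. Timing: 30 min compound preincubation, 50 min activation, room temperature. Measured by: rhodamine 110 fluorescence at Ex 480/Em 540 nm.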
Mdm2 MdmX conf = human Mdm2/MdmX binding inhibition, confirmed; shares compounds with Mdm2 MdmX PPI; luminescent assay; inhibition, % at 8 µM; 10,000 compounds, 55% hits; AID 489028; in the data active = inhibition above about 40%
Full FLuc ctr = counter-screen for Mdm2/MdmX inhibitors: full-length luciferase | shares compounds with Mdm2 MdmX PPI | SaOS-2 full-length luciferase counterscreen, luminescence | inhibition, % at 8 µM | 6,200 compounds, 77% hits | AID 504607;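 active = mean inhibition at 8 µM reaching about 37%, which flags the compound as non-specific, limit read from the data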;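 also: p53-null SaOS-2 cells with luciferase driven by a doxycycline-inducible promoter; compound on cells about two nights before reading with doxycycline added after day one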
Hits are given with their value.

Results for CC[n+]1c(C=C2C=C(C)OC(C)=C2)sc2ccccc21 ?
Mdm2 MdmX PPI: 75; UPR CHOP act: inactive; XBP1 UPR activ: inactive; UBC13 polyUb: inactive; Apaf1 inhib: inactive; Mdm2 MdmX conf: 70; Full FLuc ctr: 56

Results for COc1ccccc1Nc1c2ccccc2nc2ccccc12 ?
Mdm2 MdmX PPI: 53.5; UPR CHOP act: inactive; XBP1 UPR activ: inactive; UBC13 polyUb: inactive; Apaf1 inhib: inactive; Mdm2 MdmX conf: 48.2; Full FLuc ctr: 69.4

What do the screens show for `Cc1c(/C=N\NC(=O)C2COc3ccc(C(C)(C)C)cc3O2)c2ccccc2n1C` (configuration not stated)?
Mdm2 MdmX PPI: inactive; UPR CHOP act: inactive; XBP1 UPR activ: inactive; UBC13 polyUb: inactive; Apaf1 inhib: inactive

Results for O=C(C1COc2ccccc2O1)N1CCN(c2ccc(C(F)(F)F)cn2)CC1 (configuration not stated) ?
Mdm2 MdmX PPI: inactive; UPR CHOP act: inactive; XBP1 UPR activ: inactive; UBC13 polyUb: inactive; Apaf1 inhib: inactive

What do the screens show for `CCC(C)Sc1cc(-c2nc3ccccn3c2NC2CCCCC2)ccc1OC` (configuration not stated)?
Mdm2 MdmX PPI: 69.2; UPR CHOP act: inactive; XBP1 UPR activ: inactive; UBC13 polyUb: inactive; Apaf1 inhib: inactive; Mdm2 MdmX conf: inactive

How did CCOC(=O)c1sc(NC(=O)CN(CC(C)C)CC(C)C)c(C(=O)OCC)c1C do in these assays?
Mdm2 MdmX PPI: 61; UPR CHOP act: inactive; XBP1 UPR activ: inactive; UBC13 polyUb: inactive; Apaf1 inhib: inactive; Mdm2 MdmX conf: inactive

How did O=C(Nc1ccccc1)C1=C[C@@H](c2ccc(C(F)(F)F)cc2)C[C@@H](OCc2ccc(CO)cc2)O1 do in these assays?
Mdm2 MdmX PPI: inactive; UPR CHOP act: inactive; XBP1 UPR activ: inactive; UBC13 polyUb: inactive; Apaf1 inhib: inactive

What do the screens show for `Cn1ncc2c(O/N=C(\N)c3ccc(C(C)(C)C)cc3)ncnc21`?
Mdm2 MdmX PPI: 99.3; UPR CHOP act: inactive; XBP1 UPR activ: inactive; UBC13 polyUb: inactive; Apaf1 inhib: inactive; Mdm2 MdmX conf: 100.1; Full FLuc ctr: 52.1

Results for C#CC[N+](C)(C)C(C#Cc1ccccc1)CC=C (configuration not stated) ?
Mdm2 MdmX PPI: inactive; UPR CHOP act: inactive; XBP1 UPR activ: inactive; UBC13 polyUb: inactive; Apaf1 inhib: inactive

What do the screens show for `Cc1cc(C)c(-c2csc(NC(=O)/C=C/c3cccs3)n2)c(C)c1`?
Mdm2 MdmX PPI: 70.4; UPR CHOP act: inactive; XBP1 UPR activ: inactive; UBC13 polyUb: inactive; Apaf1 inhib: inactive; Mdm2 MdmX conf: 60.8; Full FLuc ctr: 72.2

What do the screens show for `O=C(CSc1nccc(=O)[nH]1)NCc1ccco1`?
Mdm2 MdmX PPI: inactive; UPR CHOP act: inactive; XBP1 UPR activ: inactive; UBC13 polyUb: inactive; Apaf1 inhib: inactive

What do the screens show for `COc1cc(C2c3c(n[nH]c3C)C(=O)N2c2ccc(Br)cc2)ccc1O` (configuration not stated)?
Mdm2 MdmX PPI: 55.9; UPR CHOP act: inactive; XBP1 UPR activ: inactive; UBC13 polyUb: inactive; Apaf1 inhib: inactive; Mdm2 MdmX conf: inactive

What do the screens show for `CCOC(=O)C1CCC2(CC1)C(C#N)=C(N)Oc1n[nH]c(C)c12` (configuration not stated)?
Mdm2 MdmX PPI: inactive; UPR CHOP act: inactive; XBP1 UPR activ: inactive; UBC13 polyUb: inactive; Apaf1 inhib: inactive

How did O=C(CN(Cc1ccccc1Cl)C(=O)c1ccc(CN2CCOCC2)o1)NCC1CCCO1 (configuration not stated) do in these assays?
Mdm2 MdmX PPI: inactive; UPR CHOP act: inactive; XBP1 UPR activ: inactive; UBC13 polyUb: inactive; Apaf1 inhib: inactive

How did COc1ccc(C(NC(C)=O)c2ccc3cccnc3c2O)c(OC)c1 (configuration not stated) do in these assays?
Mdm2 MdmX PPI: 74; UPR CHOP act: inactive; XBP1 UPR activ: inactive; UBC13 polyUb: inactive; Apaf1 inhib: inactive; Mdm2 MdmX conf: 71; Full FLuc ctr: inactive

What do the screens show for `COC(=O)C1CCN(C(=O)CC(NC(=O)C(F)(F)F)c2cccs2)CC1` (configuration not stated)?
Mdm2 MdmX PPI: inactive; UPR CHOP act: inactive; XBP1 UPR activ: inactive; UBC13 polyUb: inactive; Apaf1 inhib: inactive

Results for COCCNC(=O)c1c(NC(=O)c2nc(SC)ncc2Cl)sc2c1CCCC2 ?
Mdm2 MdmX PPI: inactive; UPR CHOP act: inactive; XBP1 UPR activ: inactive; UBC13 polyUb: inactive; Apaf1 inhib: inactive

Results for COc1ccc(-n2nc3c(N4CCC(C(=O)NCc5ccccc5C)CC4)nnc(C)c3c2C)cc1 ?
Mdm2 MdmX PPI: 99.7; UPR CHOP act: inactive; XBP1 UPR activ: inactive; UBC13 polyUb: inactive; Apaf1 inhib: 59.0; Mdm2 MdmX conf: 97.8; Full FLuc ctr: 50.9

Results for Cc1nc2c(-c3ccc(Cl)cc3)c(C)[nH]n2c(=O)c1Cc1ccccc1 ?
Mdm2 MdmX PPI: 53; UPR CHOP act: inactive; XBP1 UPR activ: inactive; UBC13 polyUb: inactive; Apaf1 inhib: inactive; Mdm2 MdmX conf: 61; Full FLuc ctr: 55

What do the screens show for `COc1cccc(NC(=S)N2CCN(C(c3ccccc3)c3ccccc3)CC2)c1`?
Mdm2 MdmX PPI: 78.5; UPR CHOP act: inactive; XBP1 UPR activ: inactive; UBC13 polyUb: inactive; Apaf1 inhib: inactive; Mdm2 MdmX conf: 41.6; Full FLuc ctr: 68.2

How did CCOc1ccccc1N(CC(=O)Nc1ccccc1C(=O)N1CCCC1)S(C)(=O)=O do in these assays?
Mdm2 MdmX PPI: inactive; UPR CHOP act: inactive; XBP1 UPR activ: inactive; UBC13 polyUb: inactive; Apaf1 inhib: inactive

Results for Brc1cc2c(cc1/C=N/Nc1nc(N3CCOCC3)nc(N3CCOCC3)n1)OCO2 ?
Mdm2 MdmX PPI: inactive; UPR CHOP act: inactive; XBP1 UPR activ: inactive; UBC13 polyUb: inactive; Apaf1 inhib: inactive

How did COc1cccc(NC(=O)CN(C)C(=O)c2oc3c(ccc4ccccc43)c2C)c1 do in these assays?
Mdm2 MdmX PPI: inactive; UPR CHOP act: inactive; XBP1 UPR activ: inactive; UBC13 polyUb: inactive; Apaf1 inhib: inactive

How did Cc1ccc2c(c1)c1c(n2CC(O)CNC(CO)(CO)CO)CCCC1 (configuration not stated) do in these assays?
Mdm2 MdmX PPI: inactive; UPR CHOP act: inactive; XBP1 UPR activ: inactive; UBC13 polyUb: inactive; Apaf1 inhib: inactive

What do the screens show for `Cc1cccc(Cn2c(O)c(N=NC(=S)Nc3ccccc3F)c3ccccc32)c1`?
Mdm2 MdmX PPI: 62.7; UPR CHOP act: inactive; XBP1 UPR activ: inactive; UBC13 polyUb: inactive; Apaf1 inhib: inactive; Mdm2 MdmX conf: 41.9; Full FLuc ctr: 54.4

What do the screens show for `Cc1ccn2c(Nc3ccccc3)c(-c3ccccn3)nc2c1`?
Mdm2 MdmX PPI: 81; UPR CHOP act: inactive; XBP1 UPR activ: inactive; UBC13 polyUb: inactive; Apaf1 inhib: inactive; Mdm2 MdmX conf: 83; Full FLuc ctr: inactive

How did O=C1[C@H](Oc2ccccc2)[C@@H](c2ccccc2)N1c1ccncc1 do in these assays?
Mdm2 MdmX PPI: 50.1; UPR CHOP act: inactive; XBP1 UPR activ: inactive; Apaf1 inhib: inactive; Mdm2 MdmX conf: inactive
